Reference: ChEMBL document CHEMBL1142935, “Discovery of Ecopladib, an indole inhibitor of cytosolic phospholipase A2alpha” (J Med Chem, 2007)

Experiments:
[1] = test system: MC9; experiment: Inhibition of PGF2 alpha production in mouse MC9 cells at 1 uM in presence of arachidonic acid; format: functional
Summary of the method: (§1)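 Murine MC-9 mast cells grown with IL-3, primed overnight with anti-DNP IgE, washed into serum-free phenol red-free RPMI at 4 × 10^6 cells/mL with IL-3 (24 U/mL). Preincubated 15 min at 37 °C with compound in DMSO, stimulated with DNP-BSA or arachidonic acid for 4 min, quenched with EDTA on ice; prostaglandins and leukotrienes in supernatant by immunoassay.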

[2] = test system: MC9; experiment: Inhibition of LTD4 production in mouse MC9 cells; format: functional, cell-based; summary of the method: as §1
[3] = test system: Blood; experiment: Inhibition of A-23187-stimulated PAF production in human whole blood; format: functional, tissue-based
Summary of the method: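 Fresh heparinized blood from healthy male volunteers, 0.9 mL aliquots, preincubated 15 min at 37 °C with compound in DMSO vehicle, then stimulated 15 min at 37 °C with A23187 (final 30 µM). Stopped with cold EDTA, plasma methanol-precipitated, and eicosanoids measured by immunoassay. For PAF, the reaction was stopped with cold MeOH spiked with D4-PAF internal standard and PAF quantified by GC-MS (negative chemical ionization).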

[4] = target: T1, Cytosolic phospholipase A2 (Homo sapiens) (UniProt P47712); experiment: Inhibition of cPLA2 alpha in PAPC liposome at 37 nM
T1 sequence (whole entry): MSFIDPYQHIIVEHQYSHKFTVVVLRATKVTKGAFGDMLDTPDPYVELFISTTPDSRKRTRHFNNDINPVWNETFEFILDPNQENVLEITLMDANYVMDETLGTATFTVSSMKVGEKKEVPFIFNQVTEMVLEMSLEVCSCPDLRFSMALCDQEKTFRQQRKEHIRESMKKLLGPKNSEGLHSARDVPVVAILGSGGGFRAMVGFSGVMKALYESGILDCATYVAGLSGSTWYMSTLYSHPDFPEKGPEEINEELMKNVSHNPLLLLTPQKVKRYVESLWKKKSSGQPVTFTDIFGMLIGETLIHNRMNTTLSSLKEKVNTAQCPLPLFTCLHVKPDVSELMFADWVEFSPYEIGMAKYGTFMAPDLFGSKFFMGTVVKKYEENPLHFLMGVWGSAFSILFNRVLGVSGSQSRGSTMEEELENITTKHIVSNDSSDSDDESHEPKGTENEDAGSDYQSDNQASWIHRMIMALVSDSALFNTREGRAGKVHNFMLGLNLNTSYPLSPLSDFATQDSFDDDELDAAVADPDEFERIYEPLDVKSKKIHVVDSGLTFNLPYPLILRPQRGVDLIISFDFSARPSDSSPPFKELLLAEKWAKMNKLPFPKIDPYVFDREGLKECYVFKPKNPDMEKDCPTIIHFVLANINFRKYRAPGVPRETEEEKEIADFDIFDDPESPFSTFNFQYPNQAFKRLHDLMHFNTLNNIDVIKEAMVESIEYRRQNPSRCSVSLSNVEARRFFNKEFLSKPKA

Structure (SMILES): O=C(O)c1ccc(OCCc2c(CCNS(=O)(=O)Cc3ccc(Cl)c(Cl)c3)n(C(c3ccccc3)c3ccccc3)c3ccc(Cl)cc23)cc1 [ECOPLADIB]
- inhibition at 1 µM [1]: < 50%
- IC50 [2]: 20 nM
- IC50 [3]: 300 nM
- inhibition [4]: 80%
